Data reported in publication PMC8926038 (Multiple sclerosis and related disorders, 2022).
Counter-ions that a name gives are not always drawn.

Tests used:
[1] = tested on: C3 secretion from inflammation-induced astrocytes; assay: C3 secretion; format: cell-based, human
Summary of the method: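 Primary human cortical astrocytes on PLL-coated plates; after 24 h, medium replaced with 50% v/v supernatant from resting or LPS (100 ng/ml) plus CD3/CD28 bead-stimulated PBMC, with test compound or matched DMSO. Screen run twice at single concentrations; titrations at 0–1000 nM (n = 3), IC50 from best-fit curves. Supernatant C3 by ELISA at 24 h, reported as % of stimulated DMSO after unstimulated subtraction.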

[2] = tested on: astrocytes; settings: in vitro pre-treatment, 25 μM, stimulation with IL1β; ref Galloway et al., 2017; cited from earlier work
[3] = tested on: secretome of inflammation-induced astrocytes; format: cell-based, human; settings: SOMAscan, n = 1; for secretion of "toxic astrocyte signature" biomarkers: normalized toxic vs resting astrocytes index
[4] = tested on: human induced pluripotent stem cells (iPSCs)-differentiated astrocytes; settings: pretreatment, in the presence of inflammatory stimuli; ref Colombo et al., 2020; cited from earlier work
[5] = doses over 400 mg/day; ref Utili et al., 1977; cited from earlier work
[6] = inflammation-induced astrocytes

COC(=O)/C=C/C(=O)OC [DMF, dimethyl fumarate]
C3 secretion by astrocytes ([1]; library screen at 100 nM): not at 100 nM
C3 secretion by astrocytes ([1]; library screen at 10 μM): inhibited
secretion of proinflammatory cytokines and oxidative stress [2]: reduced

CO[C@H]1C[C@@H]2CC[C@@H](C)[C@@](O)(O2)C(=O)C(=O)N2CCCC[C@H]2C(=O)O[C@H]([C@H](C)C[C@@H]2CC[C@@H](O)[C@H](OC)C2)CC(=O)[C@H](C)/C=C(\C)[C@@H](O)[C@@H](OC)C(=O)[C@H](C)C[C@H](C)/C=C/C=C/C=C/1C [Rapamycin]
secretion of "toxic astrocyte signature" biomarkers [3]: did not have potent effect on secretion of most
secretion of CCL20, TNFAIP6 and CFB [3, 6]: elevated
secretion of CCL20 and CCL8 [3, 6]: increased
secretion of SERPINA3 [3, 6]: failed to inhibit

CCCCCCCCc1ccc(CCC(N)(CO)CO)cc1 [fingolimod]
secretion of proinflammatory cytokines [4]: reduced

O=C1CN(/N=C/c2ccc(-c3ccc([N+](=O)[O-])cc3)o2)C(O)=N1 [Dantrolene]
hepatotoxicity [5]: serious hepatotoxicity
inhibition of secretion of C3 ([1]; drug library screen): 77.7%

CCc1cc(/C(C)=N/OCc2ccc(C3CCCCC3)c(C(F)(F)F)c2)ccc1CN1CC(C(=O)O)C1 [siponimod]
secretion of proinflammatory cytokines [4]: reduced

CC(C)c1cc(-c2n[nH]c(=O)n2-c2ccc3c(ccn3C)c2)c(O)cc1O [Ganetespib]
secretion of proteins from astrocytes not activated by inflammatory stimuli [3]: inhibited
secretion of "toxic astrocyte signature" biomarkers [3]: strongly reduced secretion of all biomarkers
